Test results reported in ChEMBL document CHEMBL1926621, “New potent 5-HT(2A) receptor ligands containing an N'-cyanopicolinamidine nucleus: Synthesis and in vitro pharmacological evaluation” (Eur J Med Chem, 2012).

What was measured:
[1] = molecular target: T1, Adrenergic receptor alpha-1 (Rattus norvegicus, UniProt P15823+P23944+P43140); experiment: Displacement of [3H]prazosin from rat brain cortex adrenergic alpha1 receptor after 30 mins by liquid scintillation counting
T1 sequence (P15823 whole entry): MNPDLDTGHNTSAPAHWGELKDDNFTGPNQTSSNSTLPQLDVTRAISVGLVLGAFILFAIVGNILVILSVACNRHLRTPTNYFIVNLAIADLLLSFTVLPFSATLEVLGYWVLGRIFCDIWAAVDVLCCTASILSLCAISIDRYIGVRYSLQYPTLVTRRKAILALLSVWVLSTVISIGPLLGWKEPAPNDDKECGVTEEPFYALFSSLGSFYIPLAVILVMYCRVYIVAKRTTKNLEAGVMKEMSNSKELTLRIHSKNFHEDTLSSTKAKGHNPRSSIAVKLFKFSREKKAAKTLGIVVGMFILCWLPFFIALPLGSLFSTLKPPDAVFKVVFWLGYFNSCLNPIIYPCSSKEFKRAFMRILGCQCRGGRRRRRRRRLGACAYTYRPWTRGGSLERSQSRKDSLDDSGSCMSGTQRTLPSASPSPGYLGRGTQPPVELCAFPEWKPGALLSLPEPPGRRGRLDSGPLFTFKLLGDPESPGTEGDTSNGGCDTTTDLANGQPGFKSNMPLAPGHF
T1 sequence (P23944 whole entry): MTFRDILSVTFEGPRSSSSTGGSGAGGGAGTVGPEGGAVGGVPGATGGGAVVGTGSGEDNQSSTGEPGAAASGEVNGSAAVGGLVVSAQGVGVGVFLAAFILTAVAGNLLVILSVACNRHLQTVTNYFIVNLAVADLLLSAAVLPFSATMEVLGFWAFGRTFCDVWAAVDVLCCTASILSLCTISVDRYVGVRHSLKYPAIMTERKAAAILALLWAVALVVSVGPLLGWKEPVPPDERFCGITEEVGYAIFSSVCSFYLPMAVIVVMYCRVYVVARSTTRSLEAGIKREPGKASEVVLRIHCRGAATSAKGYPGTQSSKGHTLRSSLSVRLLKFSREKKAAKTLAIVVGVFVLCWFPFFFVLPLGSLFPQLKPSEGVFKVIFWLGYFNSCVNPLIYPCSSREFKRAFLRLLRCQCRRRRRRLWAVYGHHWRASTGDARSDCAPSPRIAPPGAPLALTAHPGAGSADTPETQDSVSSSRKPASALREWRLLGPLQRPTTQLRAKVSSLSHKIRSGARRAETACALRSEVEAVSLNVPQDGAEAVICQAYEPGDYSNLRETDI
T1 sequence (P43140 whole entry): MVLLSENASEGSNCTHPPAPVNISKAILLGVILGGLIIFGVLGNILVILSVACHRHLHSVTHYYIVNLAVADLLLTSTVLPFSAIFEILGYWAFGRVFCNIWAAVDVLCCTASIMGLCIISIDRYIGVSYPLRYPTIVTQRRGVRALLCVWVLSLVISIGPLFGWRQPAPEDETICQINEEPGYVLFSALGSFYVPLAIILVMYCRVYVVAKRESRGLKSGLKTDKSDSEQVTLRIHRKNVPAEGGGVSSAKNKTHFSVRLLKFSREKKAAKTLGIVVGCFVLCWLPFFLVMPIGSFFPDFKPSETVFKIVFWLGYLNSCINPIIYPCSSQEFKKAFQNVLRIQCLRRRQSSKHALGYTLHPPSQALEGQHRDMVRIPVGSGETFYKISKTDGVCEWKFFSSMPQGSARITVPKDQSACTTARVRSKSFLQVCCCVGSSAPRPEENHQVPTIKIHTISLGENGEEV
Outline: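 Brain cortex homogenized in 50 mM Tris-HCl pH 7.2, spun twice at 50,000 g, resuspended in Tris-HCl pH 7.4. 0.4 nM [3H]prazosin final, 10 mg fresh tissue, 30 min at 25 °C. Nonspecific binding with phentolamine. GF/B filtration. Ki by Cheng-Prusoff from six-point triplicate curves.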

[2] = molecular target: 5-hydroxytryptamine receptor 2A (Rattus norvegicus) (UniProt P14842); experiment: Displacement of [3H]ketanserin from Sprague-Dawley rat brain cortex serotonin 5-HT2A receptor at 0.00001 uM after 15 mins by liquid scintillation counting
Chain of 5-hydroxytryptamine receptor 2A (Rattus norvegicus) (P14842 whole entry): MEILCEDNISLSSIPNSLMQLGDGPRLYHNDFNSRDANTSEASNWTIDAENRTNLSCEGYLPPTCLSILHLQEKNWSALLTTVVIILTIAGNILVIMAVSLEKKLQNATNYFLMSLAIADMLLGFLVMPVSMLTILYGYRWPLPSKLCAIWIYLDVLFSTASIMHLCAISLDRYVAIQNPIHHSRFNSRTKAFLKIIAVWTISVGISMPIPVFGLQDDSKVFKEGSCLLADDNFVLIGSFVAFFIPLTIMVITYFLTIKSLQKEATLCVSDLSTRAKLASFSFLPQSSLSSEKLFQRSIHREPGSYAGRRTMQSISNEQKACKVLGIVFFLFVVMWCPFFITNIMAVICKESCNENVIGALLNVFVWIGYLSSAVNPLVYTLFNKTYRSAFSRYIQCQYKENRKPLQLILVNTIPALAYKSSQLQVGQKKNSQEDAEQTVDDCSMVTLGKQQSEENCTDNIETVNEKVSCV

[3] = molecular target: T2, Adrenergic receptor alpha-2 (Rattus norvegicus, UniProt P22086+P19328+P22909); experiment: Displacement of [3H]yohimbine from rat brain cortex adrenergic alpha2 receptor after 30 mins by liquid scintillation counting
T2 sequence (P22086 whole entry): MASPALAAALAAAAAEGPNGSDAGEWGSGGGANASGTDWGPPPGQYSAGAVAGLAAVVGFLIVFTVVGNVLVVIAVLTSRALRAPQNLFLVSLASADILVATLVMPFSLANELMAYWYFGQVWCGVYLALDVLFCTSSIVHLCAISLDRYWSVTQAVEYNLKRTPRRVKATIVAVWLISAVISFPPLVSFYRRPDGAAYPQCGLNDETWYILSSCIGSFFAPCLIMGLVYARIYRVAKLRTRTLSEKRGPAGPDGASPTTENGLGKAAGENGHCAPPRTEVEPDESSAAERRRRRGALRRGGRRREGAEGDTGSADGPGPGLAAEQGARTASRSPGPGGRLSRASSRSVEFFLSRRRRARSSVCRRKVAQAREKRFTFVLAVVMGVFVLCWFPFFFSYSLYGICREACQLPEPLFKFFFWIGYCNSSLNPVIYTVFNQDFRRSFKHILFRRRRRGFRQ
T2 sequence (P19328 whole entry): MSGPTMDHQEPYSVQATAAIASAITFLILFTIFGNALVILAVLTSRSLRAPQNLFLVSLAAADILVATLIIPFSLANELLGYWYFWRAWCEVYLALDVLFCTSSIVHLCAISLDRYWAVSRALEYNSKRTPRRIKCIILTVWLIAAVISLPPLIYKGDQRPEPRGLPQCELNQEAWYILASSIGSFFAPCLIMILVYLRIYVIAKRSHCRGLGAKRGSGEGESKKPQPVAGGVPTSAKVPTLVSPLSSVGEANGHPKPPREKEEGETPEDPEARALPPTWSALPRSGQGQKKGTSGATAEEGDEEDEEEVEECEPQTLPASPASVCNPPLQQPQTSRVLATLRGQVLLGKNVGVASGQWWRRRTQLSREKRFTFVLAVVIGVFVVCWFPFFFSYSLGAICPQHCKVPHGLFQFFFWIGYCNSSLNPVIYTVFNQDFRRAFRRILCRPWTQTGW
T2 sequence (P22909 whole entry): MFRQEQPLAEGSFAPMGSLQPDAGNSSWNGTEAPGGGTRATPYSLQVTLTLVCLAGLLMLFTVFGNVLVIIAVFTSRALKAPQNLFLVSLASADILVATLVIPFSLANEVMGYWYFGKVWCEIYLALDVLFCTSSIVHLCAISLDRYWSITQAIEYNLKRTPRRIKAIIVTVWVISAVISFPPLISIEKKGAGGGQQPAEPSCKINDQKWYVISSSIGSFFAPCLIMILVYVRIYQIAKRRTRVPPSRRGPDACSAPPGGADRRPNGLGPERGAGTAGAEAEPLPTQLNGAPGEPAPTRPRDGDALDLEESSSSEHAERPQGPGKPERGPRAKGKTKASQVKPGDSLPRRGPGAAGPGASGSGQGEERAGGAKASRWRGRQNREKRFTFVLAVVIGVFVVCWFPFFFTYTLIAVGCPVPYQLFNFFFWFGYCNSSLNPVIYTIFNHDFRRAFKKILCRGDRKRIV
Outline: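 Cortex homogenized in 5 mM Tris-HCl, 5 mM EDTA pH 7.3, spun three times at 50,000 g, resuspended in 50 mM Tris-HCl, 0.5 mM EDTA pH 7.5. [3H]yohimbine 1 nM final, 10 mg fresh tissue, 30 min at 25 °C. Phentolamine defined nonspecific binding. Ki by Cheng-Prusoff.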

[4] = molecular target: 5-hydroxytryptamine receptor 2A (Rattus norvegicus) (UniProt P14842); experiment: Displacement of [3H]ketanserin from Sprague-Dawley rat brain cortex serotonin 5-HT2A receptor at 0.0000001 uM after 15 mins by liquid scintillation counting
[5] = molecular target: 5-hydroxytryptamine receptor 2A (Rattus norvegicus) (UniProt P14842); experiment: Displacement of [3H]ketanserin from Sprague-Dawley rat brain cortex serotonin 5-HT2A receptor at 0.001 uM after 15 mins by liquid scintillation counting

Ki [1]: 174 nM
inhibition [2]: 68.8%
Ki [3]: 1360 nM
inhibition [4]: 45.3%
inhibition [5]: 95.1%
SMILES: N#C/N=C(\NCCCN1CCN(c2cccc(Cl)c2)CC1)c1ccccn1
